{"source": "ChEMBL document CHEMBL4622873", "about": "“Chlorosphaerolactylates A-D: Natural Lactylates of Chlorinated Fatty Acids Isolated from the Cyanobacterium Sphaerospermopsis sp. LEGE 00249” (2020)", "format_in_all_cases": "functional", "key": {"Staphylococcus hominis": {"test_system": "Staphylococcus hominis", "test": "Antibiofilm activity against coagulase-negative Staphylococcus hominis FI31 incubated for 48 hrs by crystal violet staining-based method", "method_in_brief": "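Strain FI31 is a clinical isolate recovered from an infected prosthesis. Media and solutions were made in ultrapure deionized water and sterilized by autoclaving at 121 °C for 15 min.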"}, "Staphylococcus aureus": {"test_system": "Staphylococcus aureus", "test": "Bactericidal activity against Staphylococcus aureus spa type t1333/S54F9 by CLSI-based broth microdilution method", "method_in_brief": "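S. aureus clinical isolate S54F9, revived on Mueller-Hinton agar at 37 °C from 25% (v/v) glycerol stocks held at -20 °C, then kept at 4 °C. Broth microdilution susceptibility test in 96-well plates, after which the upper wells were subcultured onto solid MSA agar to read the bactericidal endpoint.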"}, "Candida parapsilosis": {"test_system": "Candida parapsilosis", "test": "Fungicidal activity against Candida parapsilosis SMI416 by CLSI-based broth microdilution method", "settings": "Lodderomyces parapsilosis", "method_in_brief": "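C. parapsilosis SMI416, a clinical isolate from a bloodstream infection, revived on Mueller-Hinton agar at 37 °C from 25% (v/v) glycerol stocks held at -20 °C, then maintained at 4 °C. Media and solutions were made in ultrapure water and autoclaved at 121 °C for 15 min.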"}}}
{"smiles": "C[C@H](OC(=O)CCCCC(Cl)CCCCCCCl)C(=O)O", "note": "(some centres not stated)", "values": [{"measurement": "MBIC50", "setting": "Staphylococcus hominis", "result": "0.5 to 1.1", "unit": "mM"}, {"measurement": "MBC", "setting": "Staphylococcus aureus", "result": "2.7 to 6", "unit": "mM"}, {"measurement": "MFC", "setting": "Candida parapsilosis", "result": "2.7 to 6", "unit": "mM"}]}
{"smiles": "CCCCCCC(Cl)CCCCC(=O)OC(C)C(=O)O", "note": "(configuration not stated)", "values": [{"measurement": "MBIC50", "setting": "Staphylococcus hominis", "result": "0.5 to 1.1", "unit": "mM"}, {"measurement": "MBC", "setting": "Staphylococcus aureus", "result": "2.7 to 6", "unit": "mM"}, {"measurement": "MFC", "setting": "Candida parapsilosis", "result": "2.7 to 6", "unit": "mM"}]}
{"smiles": "CC(OC(=O)CCCCC(Cl)CCCCCC(Cl)Cl)C(=O)O", "note": "(configuration not stated)", "values": [{"measurement": "MBIC50", "setting": "Staphylococcus hominis", "result": "0.5 to 1.1", "unit": "mM"}, {"measurement": "MBC", "setting": "Staphylococcus aureus", "result": "2.7 to 6", "unit": "mM"}, {"measurement": "MFC", "setting": "Candida parapsilosis", "result": "2.7 to 6", "unit": "mM"}]}
{"smiles": "CC(OC(=O)CCCCCCCCCCCCl)C(=O)O", "note": "(configuration not stated)", "values": [{"measurement": "MBIC50", "setting": "Staphylococcus hominis", "result": "0.5 to 1.1", "unit": "mM"}, {"measurement": "MBC", "setting": "Staphylococcus aureus", "result": "2.7 to 6", "unit": "mM"}, {"measurement": "MFC", "setting": "Candida parapsilosis", "result": "2.7 to 6", "unit": "mM"}]}
